Experimental findings from ChEMBL document CHEMBL1143818, “Prevention of brain injury by the nonbacteriolytic antibiotic daptomycin in experimental pneumococcal meningitis” (2007) are described below.

The subject of assay [1] is Streptococcus pneumoniae. In words: Antibacterial activity against Streptococcus pneumoniae ATCC 49619. Type of assay: functional. The method, boiled down:
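MIC by antibiotic gradient strip (Etest) on blood agar plates inoculated with the strain, per manufacturer's recommendations; reference strain tested in parallel with the serotype 3 clinical isolate.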

The test system of assay [2] is Streptococcus pneumoniae. Nature of the assay: Antibacterial activity against Streptococcus pneumoniae serotype 3. The assay is classed as functional. The method, boiled down: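 MIC by gradient-strip diffusion (Etest) on blood agar plates inoculated with the study's serotype 3 clinical isolate, run per manufacturer's recommendations. Reference strain ATCC 49619 was tested in parallel. Result read as MIC in mg/liter.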

In assay [3] the test system is Streptococcus pneumoniae. In words: Antimicrobial activity against Streptococcus pneumoniae infected Wistar rat CSF assessed as decrease in bacterial titer at 100 mg/kg, sc after 2 hrs. Type of assay: functional. The following applies: route subcutaneous. The procedure, abridged:
(§1)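 Eleven-day-old Wistar rats infected intracisternally with 1.3 × 104 ± 0.5 × 10^4 CFU of S. pneumoniae serotype 3 clinical isolate in 10 μl saline. Single s.c. antibiotic dose started 18 h post-infection. CSF taken by cisterna magna puncture before therapy and at 20 h and 24 h post-infection. CFU counted by plating serial dilutions of 10 μl CSF on blood agar (detection limit 10^3 CFU/ml).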

Assay [4] deals with Rattus norvegicus. Nature of the assay: Decrease on TNFalpha level in Streptococcus pneumoniae infected Wistar rat CSF at 100 mg/kg, sc after 24 hrs by ELISA. The assay is classed as functional. Particulars: route subcutaneous. The procedure, abridged: (§2)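 Infant Wistar rats (11 days old) infected intracisternally with S. pneumoniae serotype 3 (1.3 × 104 ± 0.5 × 10^4 CFU). Single s.c. antibiotic dose given 18 h post-infection. CSF sampled by intracisternal puncture 2 and 6 h after dosing and at 24 h post-infection. Samples spun 5 min at 13,000 rpm, 4°C to remove bacteria and leukocytes, diluted 20-fold, then assayed for rat TNF-α by ELISA (detection limit <5 pg/ml).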
For orientation: ELISA stands for enzyme-linked immunosorbent assay.

The test system of assay [5] is Rattus norvegicus. In words: Effect on TNFalpha level in Streptococcus pneumoniae infected Wistar rat CSF at 100 mg/kg, sc after 2 to 6 hrs y ELISA. Type of assay: functional. The following applies: route subcutaneous. The method, boiled down: as §2
Assay [6] relates to Streptococcus pneumoniae. Nature of the assay: Effect on Streptococcus pneumoniae infection induced elevation of MMP9 level in Wistar rat CSF assessed as MMP-9/MMP-2 index at 50 mg/kg, sc after 24 hrs by gel zymography. Type of assay: functional. The following applies: route subcutaneous. The procedure, abridged:
(§3)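 Intracisternally infected 11-day-old Wistar rats (S. pneumoniae serotype 3) dosed s.c. from 18 h. CSF sampled at 20, 24 or 40 h post-infection. 3 μl CSF run on nonreducing 10% SDS-PAGE containing 1% gelatin. Gels washed 1 h in 2.5% Triton X-100, incubated 18 h at 37°C (50 mM NaCl, 10 mM CaCl2, 50 mM Tris, pH 7.6), Coomassie stained. Lysis zones at 92 and 72 kDa measured by densitometry and reported as MMP-9/MMP-2 ratio. Uninfected saline-injected rats served as controls.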

The test system of assay [7] is Streptococcus pneumoniae. In words: Antimicrobial activity against Streptococcus pneumoniae infected Wistar rat CSF assessed as decrease in bacterial titer at 50 mg/kg, sc after 6 hrs. The assay is classed as functional, organism-based. More on the design: dose 50 mg/kg. The procedure, abridged: as §1
Assay [8] has as its system Streptococcus pneumoniae. Nature of the assay: Antimicrobial activity against Streptococcus pneumoniae infected Wistar rat CSF assessed as decrease in bacterial titer at 50 mg/kg, sc after 2 hrs. Type of assay: functional. The following applies: route subcutaneous. The procedure, abridged: as §1
Assay [9] deals with Streptococcus pneumoniae. In words: Effect on Streptococcus pneumoniae infection induced brain injury in Wistar rat hippocampal dentate gyrus assessed as number of apoptotic cells at 50 mg/kg, sc after 40 hrs. The following applies: route subcutaneous. Type of assay: functional. The method, boiled down:
(§4)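 Following intracisternal pneumococcal infection and s.c. dosing from 18 h, brains were taken at 20, 24 or 40 h after PFA perfusion. Cells with fragmented bodies or condensed nuclei were counted blind in three ×400 fields in each of the four dentate gyrus blades. Counts averaged over twelve coronal sections per animal. Uninfected rats served as controls.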

For assay [10], the system named is Rattus norvegicus. Nature of the assay: Decrease in TNFalpha level in Streptococcus pneumoniae infected Wistar rat CSF at 50 mg/kg, sc after 24 hrs by ELISA. Type of assay: functional. The following applies: route subcutaneous. The method, boiled down: as §2
The subject of assay [11] is Streptococcus pneumoniae. Nature of the assay: Effect on Streptococcus pneumoniae infection induced elevation of MMP9 level in Wistar rat CSF assessed as MMP-9/MMP-2 index at 50 mg/kg, sc after 40 hrs by gel zymography. The following applies: route subcutaneous. The assay is classed as functional. The procedure, abridged: as §3
Assay [12] relates to Streptococcus pneumoniae. In words: Effect on Streptococcus pneumoniae infection induced brain injury in Wistar rat hippocampal dentate gyrus assessed as number of apoptotic cells at 50 mg/kg, sc after 20 hrs. The assay is classed as functional. Particulars: route subcutaneous. The procedure, abridged: as §4
The subject of assay [13] is Streptococcus pneumoniae. Nature of the assay: Effect on Streptococcus pneumoniae infection induced brain injury in Wistar rat hippocampal dentate gyrus assessed as number of apoptotic cells at 50 mg/kg, sc after 24 hrs. Type of assay: functional. Particulars: route subcutaneous. The procedure, abridged:
as §4

In assay [14] the test system is Rattus norvegicus. Nature of the assay: Effect on TNFalpha level in Streptococcus pneumoniae infected Wistar rat CSF at 50 mg/kg, sc after 2 to 6 hrs y ELISA. The assay is classed as functional. The following applies: route subcutaneous. The method, boiled down: as §2
Assay [15] relates to Streptococcus pneumoniae. In words: Effect on Streptococcus pneumoniae infection induced elevation of MMP9 level in Wistar rat CSF assessed as MMP-9/MMP-2 index at 50 mg/kg, sc after 20 hrs by gel zymography. Particulars: route subcutaneous. Type of assay: functional. The procedure, abridged:
as §3

Values after ≈ are worked out from the molar mass of the structure shown. Active and inactive are the calls of the source. The calls are words filed in the database; no cut-off is given here.

As for `CO/N=C(\C(=O)N[C@@H]1C(=O)N2C(C(=O)O)=C(CSc3nc(=O)c(O)nn3C)CS[C@H]12)c1csc(N)n1` [CEFTRIAXONE], the results for the MIC against Streptococcus pneumoniae [1] and with Streptococcus pneumoniae [2] were 0.094 µg/mL (≈ 0.169 µM) and 0.023 µg/mL (≈ 0.0415 µM), respectively. Further, the Log10 cfu with Streptococcus pneumoniae [3] is reported as 6.3 /ml. Moreover, the Activity in the assay with Rattus norvegicus [4] was found to be 249 pg/mL; with Rattus norvegicus [5], 4578 pg/mL.
Regarding `CCCCCCCCCC(=O)N[C@@H](Cc1c[nH]c2ccccc12)C(=O)N[C@H](CC(N)=O)C(=O)N[C@@H](CC(=O)O)C(=O)N[C@@H]1C(=O)NCC(=O)N[C@@H](CCCN)C(=O)N[C@@H](CC(=O)O)C(=O)N[C@H](C)C(=O)N[C@@H](CC(=O)O)C(=O)NCC(=O)N[C@H](CO)C(=O)N[C@@H]([C@H](C)CC(=O)O)C(=O)N[C@@H](CC(=O)c2ccccc2N)C(=O)O[C@@H]1C`, the figures for the MIC in the assay with Streptococcus pneumoniae [1] and against Streptococcus pneumoniae [2] were 0.38 µg/mL (≈ 0.234 µM) and 0.25 µg/mL (≈ 0.154 µM), respectively. In addition, the Ratio with Streptococcus pneumoniae [6] worked out at 1.2; with Streptococcus pneumoniae [11], 0.6; in the assay on Streptococcus pneumoniae [15], 1.6. Moreover, in the assay on Streptococcus pneumoniae [7], the result was Active. Also, the Log10 cfu in the assay with Streptococcus pneumoniae [8] is on record as 3.6 /ml. In addition, the Activity with Streptococcus pneumoniae [9] is 6.1%; with Rattus norvegicus [10], 352 pg/mL; in the assay with Streptococcus pneumoniae [12], 5.5%; with Streptococcus pneumoniae [13] it was 14.9%; in the assay with Rattus norvegicus [14], 3059 pg/mL.

One may read the MIC as the least concentration at which growth counts as inhibited. High values mean a need for much substance, low ones inhibition by little substance.
